# The list is not random: actives were taken first. Their share in the collection is about 2.6%.
# TAAR1 antagonist – human TAAR1 antagonists, primary screen, Fluo-8 calcium fluorescence, CHO RD-HGA16 cells; hit rate 1.5% among 360,000; inhibition, % at 3 µM; AID 624466, 2012; Trace amine-associated receptor 1 (Homo sapiens), Q96RJ0; antagonist;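 active = inhibition above a per-plate cutoff, the mean inhibition of test compounds on that plate plus 3 SD, cut at about 49% in these data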;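 note: 0% = DMSO plus EC80 beta-PEA response and 100% = DMSO alone without agonist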
#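 test system = CHO RD-HGA16 cells bearing hTAAR1 | replication = singlicate | controls = DMSO-only wells and EC80 β-PEA-stimulated wells | reagent = EC80 β-phenethylamine stimulus | read-out basis = percent inhibition of PEA-evoked calcium signal, max/basal emission ratio | schedule = seeding 17-24 h prior, 75-min 37 °C, 30-min RT dye loading | signal = kinetic Fluo-8 calcium fluorescence measurement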
# TAAR1 ag – human TAAR1 agonists, primary screen, Fluo-8 calcium fluorescence, CHO RD-HGA16 cells | activation, % at 3 µM | AID 624467, 2012 | Trace amine-associated receptor 1 (Homo sapiens), Q96RJ0 | hit rate 0.99% among 360,000 | vehicle wells 0%, saturating PEA agonist 100%;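 active = activation above the mean activation of all test compounds in the run plus 3 SD, cut at about 38% in these data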
#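 test system = CHO RD-HGA16 cells carrying human TAAR1 plus Gα16 | schedule = 17-24 h seeding, 75 min 37 °C dye, 30 min RT | compound dosing = 3 µM single concentration | control set = DMSO and PEA EC100 | replicates = n 1 | signal = Fluo-8 fluorescence, 5 s baseline then 140 s kinetic read | measure = percent activation vs PEA EC100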
# Rce1 inh – yeast Rce1p protease inhibitors, primary screen, biochemical, fluorescence, cell-free homogeneous. CAAX prenyl protease 2 (Saccharomyces cerevisiae (strain ATCC 204508 / S288c)), Q03530. yeast membranes, quenched prenylated peptide cleavage fluorescence. calls only. hit rate 0.27% among 290,000. AID 2563, 2010;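 active = fall in fluorescence gain of 50% or more versus controls, with final raw signal at or below 3038400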;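 note: plate controls were neutral control wells for no effect and wells lacking membranes for full effect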
# VLA-4 inh – inhibition in human VLA-4 binding assay, primary screen, VLA-4 allosteric modulator project, MLPCN library, flow cytometry, VLA-4 expressing cells; Integrin alpha-4 (Homo sapiens), P13612; ligand binding flow cytometry; inhibition, % (about 7 µM as worked out from the volumes in the protocol); hit rate 0.2% among 330,000; in the data active = inhibition above about 50%
# Platelet DG rel – inhibitors of platelet dense granule secretion, primary screen, cell-based, MLPCN, human platelets; inhibition, %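 (compounds screened at 7.5 µM in platelet-rich plasma)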; human platelet-rich plasma, SFLLRN dense granule ATP release, luminescence; AID 1663, 2009; hit rate 0.22% among 300,000;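 active = mean replicate score, as percent of positive control, at or above 50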
# VLA-4 mod pick – retest of VLA-4 allosteric modulators, confirmation, cell-based, cherry-picked plates, U937, HUTS-21 LIBS antibody; inhibition, % at 6.7 µM; shares compounds with VLA-4 inh; AID 2813, 2010; hit rate 2% among 1,300; U937 cells, HUTS-21 LIBS mAb binding, flow cytometry; LDV ligand present at threefold Kd; in the data active = inhibition above about 40%;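 note: 0% = ligand without compound and 100% = no ligand background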
# The depositor's hits bear a star; i = inactive; nt = not tested or not shown; + = active, no number.
SMILES,TAAR1 antagonist,TAAR1 ag,Rce1 inh,VLA-4 inh,Platelet DG rel,VLA-4 mod pick
COc1cccc(NC(=O)CN(C)C(=O)c2ccc(NC(=O)CC3SC(N4CCCC4)=NC3=O)cc2)c1 (stereo not drawn),-8.1,5.3,nt,nt,nt,nt
Nc1ccc(S(=O)(=O)c2ccccc2)nc1,-14.2,3.7,i,43.6,-5.8,-10.2
COc1ccc(NC(=O)CSc2ncc(-c3ccc(F)cc3)n2Cc2ccco2)cc1,26.1,5.3,i,0.5,-3.3,nt
CCOC(=O)C1CCCN(S(=O)(=O)c2cc3[nH]c(=O)c(=O)[nH]c3cc2C)C1 (stereo not drawn),3.1,0.8,+,50.4*,3.4,-6.7
CN1C(=O)[C@H]2[C@@H](c3ccc(F)cc3)N3C(=O)c4ccccc4NC(=O)[C@@]3(C)[C@H]2C1=O,nt,nt,i,8.4,1.3,nt
Cc1c(S(=O)(=O)N2CCC(C)CC2)c(=O)n(C)c(=O)n1C,-8.6,0.8,i,50.4*,-16.0,2.6
CC(C)c1ccc(OCC(=O)Nc2ccccc2C(=O)N2CCOCC2)cc1,-1.3,1.0,i,-4.3,-4.5,nt
Nc1ccc(NS(=O)(=O)c2ccccc2)cc1,3.8,2.2,i,-7.0,4.6,10.9
CCOC(=O)c1cccc(OC(=O)CCNC(=O)c2ccc(Cl)cc2)c1,20.4,20.7,nt,9.3,nt,nt
Nc1c2ccccc2nc2ccccc12,0.9,6.2,i,-5.2,-0.5,nt
N#Cc1ccc(NN=Nc2ccccc2C#N)cc1,8.8,3.2,nt,nt,nt,nt
CCCc1c(C(=O)N/N=C/c2cccc3ccccc23)nnn1-c1nonc1N,3.3,0.2,i,-6.5,-9.7,nt
CCOC(=O)Cc1nnc(Nc2ccc(C(=O)NC)cc2)c2ccccc12,-21.2,1.1,i,-3.8,-0.8,nt
N/C(=N\OC(=O)c1ccccc1)c1ccccn1,-3.4,1.3,i,3.9,15.2,nt
Nc1cccc(S(=O)(=O)Nc2ccccc2)c1,-8.6,8.4,i,20.0,-7.0,5.1
O=C(CCn1cccc1)NCc1ccccc1,0.4,4.6,i,0.8,-0.8,nt
COc1ccc(OC)c(/C=N/c2c(-c3ccc(O)c(OC)c3)nc3ccccn23)c1,-4.2,1.1,+,50.6*,-0.2,5.4
Cc1cccc(C)c1NC(=O)C(c1ccnc2ccccc12)N1CCN(CCN(C)C)CC1 (stereo not drawn),-24.2,3.3,nt,nt,nt,nt
Cc1cccc(NC(=O)C2CCN(C(=O)c3ccccc3C)CC2)n1,9.9,1.4,nt,-2.8,nt,-3.2
Cc1cc(NC(=O)CSC2=NS(=O)(=O)c3cc(F)ccc3N2)no1,-2.2,1.2,i,-53.2,-21.0,nt
CCN1CCCC1CNC(=O)C(=O)NC1CC1 (stereo not drawn),-14.6,10.4,i,45.9,0.4,-2.0
O=C(c1ccco1)N1CCN(C(=O)c2ccco2)CC1,-22.6,-0.1,nt,nt,nt,nt
O=C(CCl)N(O)c1ccc(C=Cc2ccccc2)cc1,-3.3,2.5,nt,nt,nt,nt
CC(C)c1cn(CC[C@@H]2CC[C@@H](NC(=O)C3CCCCC3)[C@@H](CO)O2)nn1,-15.0,2.0,nt,nt,nt,nt
N#CCc1ccc(NC(=O)Cn2c(=O)oc3ccccc32)cc1,-15.4,0.7,i,14.4,1.7,-15.4
SMILES,TAAR1 antagonist,TAAR1 ag,Rce1 inh,VLA-4 inh,Platelet DG rel,VLA-4 mod pick
COc1ccc(-c2cc(C(F)(F)F)nc(SCC(=O)NCc3ccco3)n2)cc1OC,-8.2,-3.9,i,1.2,9.5,nt
Cc1ccc(NC(=O)Nc2c(Cl)cccc2Cl)cn1,12.0,4.7,i,-4.4,-4.6,0.0
COc1cc(C(=O)OCC(=O)NC2CCCCC2)cc(OC)c1OC,-26.0,0.1,nt,0.4,nt,1.1
Cc1noc(C)c1S(=O)(=O)N(C)C[C@@H]1OCc2cn(nn2)CCCC(=O)N([C@@H](C)CO)C[C@H]1C,-16.7,1.2,nt,nt,nt,nt
COC(=O)c1sc2nc(N3CCCCC3)c3c(c2c1N)CCCC3,-70.8,-3.3,i,89.8*,2.0,0.0
CCOC(=O)C1(C)CCCN1C(=O)c1ccc(F)c(Cl)c1 (stereo not drawn),-12.9,-0.3,nt,nt,nt,nt
O=C(Nc1ccccc1N1CCCC1)C1CCN(C(=O)c2ccc(F)cc2)CC1,-23.4,2.8,i,-1.2,1.7,nt
O=C(c1ccc(CN2CCc3ccccc3C2)cc1)N1CCN(c2ccccc2)CC1,-11.1,0.9,i,46.5,-2.8,-6.9
O=C(NC1CCCc2ccccc21)c1cccc(Br)c1 (stereo not drawn),-5.8,6.0,i,42.8,-23.9,-17.5
O=C(CN(c1ccc(F)cc1)S(=O)(=O)c1ccc2c(c1)OCCO2)NCc1ccccc1,3.5,5.7,i,13.1,-1.8,nt
O=C(Nc1ccccn1)C1CCN(C(=O)c2ccc(F)cc2)CC1,-16.3,1.8,i,26.0,26.8,4.0
Cc1ccc(-n2c(SCC(=O)Nc3cccc(S(=O)(=O)NC4=NCCCCC4)c3)nc3ccccc3c2=O)cc1C,-13.3,2.1,i,6.9,0.0,nt
C/C(=N\NC(=O)Cc1c(Cl)cccc1Cl)c1cccnc1,-8.9,-0.1,i,3.7,2.4,nt
CC(C)c1ccccc1-n1c(SCc2cc(=O)oc3ccc4ccccc4c23)nnc1-c1cccnc1,41.9,10.0,i,-2.0,18.1,nt
O=C(CSc1nnc(Nc2ccccc2)s1)NN1C(=O)NC2(CCCCC2)C1=O,-4.6,0.7,i,49.3,12.1,-7.7
CCc1ccc(NC(=O)CCCN2C(=O)C3CC=CCC3C2=O)cc1 (stereo not drawn),-36.6,0.2,i,11.7,-1.4,nt
COCCN1C[C@@H](CO)O[C@@H](n2cnc3c(NCC(C)C)ncnc32)C1,-7.3,1.0,nt,nt,nt,nt
COCCN(C(=O)COC(=O)c1c(NC(C)=O)sc(C)c1C)c1c(N)n(Cc2ccccc2)c(=O)[nH]c1=O,1.7,4.3,i,-7.6,nt,nt
CCN(CC)c1ccc(/C=C(\C#N)C(N)=O)cc1,11.1,4.5,nt,nt,nt,-1.6
COC(=O)[C@@]12C[C@@H](CC(=O)NCCC(C)C)C(=O)N(CCc3ccc(OC)c(OC)c3)C1=CCC(C)(C)C2,-6.9,3.1,nt,nt,nt,nt
CCOC(=O)Cc1nnc(Nc2cccc(O)c2)c2ccccc12,-7.1,3.2,i,89.5*,-0.8,-14.7

# Screening results deposited in PubChem BioAssay by several laboratories.
